One experiment addresses Carbonic anhydrase 12 (Homo sapiens, UniProt O43570). The experiment is described as follows: Inhibition of human recombinant carbonic anhydrase 12 preincubated for 15 mins by stopped flow CO2 hydration method. A digest of the protocol:
(§1)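 Stopped-flow assay of CO2 hydration by in-house recombinant CA isoforms. Phenol red 0.2 mM read at 557 nm, in 20 mM Tris pH 8.3 with 20 mM Na2SO4 for constant ionic strength. CO2 1.7–17 mM; initial rates over 10–100 s, uncatalyzed rate subtracted. Inhibitor diluted in buffer down to 0.005 nM and preincubated with enzyme 15 min at room temperature. Ki by non-linear least squares with Cheng-Prusoff, mean of ≥3 determinations.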

In the next experiment the target is Carbonic anhydrase 9 (Homo sapiens, UniProt Q16790). The experiment is described as follows: Inhibition of human recombinant carbonic anhydrase 9 preincubated for 15 mins by stopped flow CO2 hydration method. In a few lines:
as §1

Experiment [1] is filed under the species Homo sapiens. The experiment is described as follows: Selectivity ratio of Ki for human recombinant carbonic anhydrase 2 to Ki for human recombinant carbonic anhydrase 12.
A further experiment concerns the target Carbonic anhydrase 2 (Homo sapiens, UniProt P00918). The experiment is described as follows: Inhibition of human recombinant carbonic anhydrase 2 preincubated for 15 mins by stopped flow CO2 hydration method.
The next experiment has as its target Carbonic anhydrase 1 (Homo sapiens, UniProt P00915). The experiment is described as follows: Inhibition of human recombinant carbonic anhydrase 1 preincubated for 15 mins by stopped flow CO2 hydration method. A digest of the protocol: as §1
For experiment [2], the species on record is Homo sapiens. The experiment is described as follows: Selectivity ratio of Ki for human recombinant carbonic anhydrase 2 to Ki for human recombinant carbonic anhydrase 1.
For experiment [3], the species on record is Homo sapiens. The experiment is described as follows: Selectivity ratio of Ki for human recombinant carbonic anhydrase 9 to Ki for human recombinant carbonic anhydrase 2.
For experiment [4], the species on record is Homo sapiens. The experiment is described as follows: Selectivity ratio of Ki for human recombinant carbonic anhydrase 12 to Ki for human recombinant carbonic anhydrase 2.
The species named for experiment [5] is Homo sapiens. The experiment is described as follows: Selectivity ratio of Ki for human recombinant carbonic anhydrase 1 to Ki for human recombinant carbonic anhydrase 2.

The term Ki denotes the dissociation constant of the complex between target and ligand, obtained from inhibition or displacement.

Each structure is given as a SMILES string.

Chain of Carbonic anhydrase 12 (O43570 whole entry, canonical isoform): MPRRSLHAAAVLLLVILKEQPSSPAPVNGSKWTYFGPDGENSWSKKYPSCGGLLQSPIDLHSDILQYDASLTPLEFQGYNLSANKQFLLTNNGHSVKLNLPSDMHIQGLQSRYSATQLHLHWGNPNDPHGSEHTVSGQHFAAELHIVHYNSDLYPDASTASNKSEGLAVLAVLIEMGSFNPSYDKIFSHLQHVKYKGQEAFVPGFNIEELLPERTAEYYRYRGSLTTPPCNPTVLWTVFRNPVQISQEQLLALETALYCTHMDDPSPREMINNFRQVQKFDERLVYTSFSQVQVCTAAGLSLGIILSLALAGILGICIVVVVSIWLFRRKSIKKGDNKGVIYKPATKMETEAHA
Chain of Carbonic anhydrase 1 (P00915 whole entry): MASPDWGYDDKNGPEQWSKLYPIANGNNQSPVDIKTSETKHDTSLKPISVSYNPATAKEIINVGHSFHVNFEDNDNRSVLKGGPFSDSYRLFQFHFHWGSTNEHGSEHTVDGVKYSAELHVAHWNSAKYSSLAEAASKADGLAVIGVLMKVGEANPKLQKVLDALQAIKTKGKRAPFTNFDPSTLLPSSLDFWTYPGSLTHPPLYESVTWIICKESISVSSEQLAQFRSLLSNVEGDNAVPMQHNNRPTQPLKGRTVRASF

`COc1ccc(-c2cnc(C(=O)N3CCOCC3)o2)cc1S(N)(=O)=O`: the inhibitory constant (Ki) at Carbonic anhydrase 12 is > 10000 nM; at Carbonic anhydrase 9 it was 4.5 nM; at Carbonic anhydrase 2, 0.05 nM; on Carbonic anhydrase 1, > 10000 nM. The Ratio Ki in the experiment filed under Homo sapiens [1] and in the experiment listed under Homo sapiens [2] was > 100000 each time.

`NS(=O)(=O)c1ccc(-c2cnc(C(=O)N3CCCC3)o2)s1`: the Ki at Carbonic anhydrase 12 came to 6.7 nM; on Carbonic anhydrase 9 it was 18.7 nM; on Carbonic anhydrase 2, 0.01 nM; on Carbonic anhydrase 1 it was 41.9 nM. Moreover, the Ratio Ki in the experiment filed under Homo sapiens [2] came out at 1000.

For `COc1ccc(-c2cnc(C)o2)cc1S(N)(=O)=O`, the Ki on Carbonic anhydrase 12 is 3540 nM; on Carbonic anhydrase 9, 276 nM; at Carbonic anhydrase 2 it was 4420 nM; at Carbonic anhydrase 1, > 10000 nM. For the same molecule, the Ratio Ki in the experiment filed under Homo sapiens [1] and in the experiment listed under Homo sapiens [2] was > 100000 in each case.

Consider `NS(=O)(=O)c1ccc(-c2cnc(C(=O)N3CCCC3)o2)cc1`, for which the Ki at Carbonic anhydrase 12 is 42.3 nM; on Carbonic anhydrase 9, 1.7 nM; at Carbonic anhydrase 2, 0.009 nM; at Carbonic anhydrase 1, 0.01 nM.

On to `NS(=O)(=O)c1cc(-c2cnc(C(=O)N3CCOCC3)o2)cs1`, for which the results for the Ki on Carbonic anhydrase 12, on Carbonic anhydrase 2 and on Carbonic anhydrase 1 were 9.2 nM, 0.03 nM and 0.09 nM, respectively. For the same molecule, the Ratio Ki in the experiment listed under Homo sapiens [2] came out at 1000.

Consider `Cc1ccc(-c2cnc(C(=O)N3CCCC3)o2)cc1S(N)(=O)=O`, for which the inhibition constant Ki at Carbonic anhydrase 12 came to 2790 nM; at Carbonic anhydrase 9, 42.5 nM; at Carbonic anhydrase 2, 0.01 nM; at Carbonic anhydrase 1, 8.5 nM. The Ratio Ki in the experiment filed under Homo sapiens [1] and in the experiment filed under Homo sapiens [2] was > 100000 throughout.

Consider `Cc1ncc(-c2ccc(C)c(S(N)(=O)=O)c2)o1`, for which the Ki was 245 nM on Carbonic anhydrase 12, 274 nM on Carbonic anhydrase 9, 7.1 nM on Carbonic anhydrase 2 and 45.4 nM on Carbonic anhydrase 1. Also, the Ratio Ki in the experiment filed under Homo sapiens [1] and in the experiment filed under Homo sapiens [2] was > 100000 in each case.

`NS(=O)(=O)c1cc(-c2cnc(C3CC3)o2)cs1`: the Ki at Carbonic anhydrase 12 was 8.7 nM; at Carbonic anhydrase 2 it was 2.5 nM; on Carbonic anhydrase 1, 22 nM. The Ratio Ki in the experiment listed under Homo sapiens [2] stood at 1000.

With `NS(=O)(=O)c1ccc(-c2cnc(C3CCC3)o2)cc1`, the Ki was determined as 8.7 nM at Carbonic anhydrase 12, 0.02 nM on Carbonic anhydrase 2 and 55.3 nM on Carbonic anhydrase 1. The Ratio Ki in the experiment filed under Homo sapiens [3], in the experiment listed under Homo sapiens [4] and in the experiment listed under Homo sapiens [5] was 100 throughout.

On to `Cc1ncc(-c2ccc(S(N)(=O)=O)cc2)o1`, for which the figures for the Ki at Carbonic anhydrase 12, on Carbonic anhydrase 9 and at Carbonic anhydrase 1 were 8.5 nM, 23.1 nM and 96.3 nM, respectively.

In the case of `NS(=O)(=O)c1ccc(-c2cnc(C(=O)N3CCOCC3)o2)s1`, the Ki at Carbonic anhydrase 12 was determined as 30.3 nM; on Carbonic anhydrase 9, 36.4 nM; on Carbonic anhydrase 1, 22.5 nM.

Turning to `NS(=O)(=O)c1ccc(-c2cnc(C(=O)N3CCOCC3)o2)cc1`, the inhibition constant (Ki) on Carbonic anhydrase 12 was 6.9 nM; at Carbonic anhydrase 9, 1.6 nM; at Carbonic anhydrase 2, 0.008 nM; on Carbonic anhydrase 1, 0.01 nM.

For the molecule `COc1ccc(-c2cnc(C3CCC3)o2)cc1S(N)(=O)=O`, the results for the Ki on Carbonic anhydrase 12, at Carbonic anhydrase 2 and on Carbonic anhydrase 1 were 62.8 nM, 58.2 nM and 6110 nM, respectively. Moreover, the Ratio Ki in the experiment filed under Homo sapiens [1] and in the experiment listed under Homo sapiens [2] was > 100000 throughout.

`Cc1ccc(-c2cnc(C(=O)N3CCOCC3)o2)cc1S(N)(=O)=O`: the Ki is 557 nM at Carbonic anhydrase 12, 3.7 nM on Carbonic anhydrase 9, 0.28 nM at Carbonic anhydrase 2 and 58.6 nM on Carbonic anhydrase 1. For the same molecule, the Ratio Ki in the experiment listed under Homo sapiens [1] and in the experiment listed under Homo sapiens [2] was > 100000 in each case.

On to `COc1ccc(-c2cnc(C(=O)N3CCCC3)o2)cc1S(N)(=O)=O`, for which the Ki is 8570 nM at Carbonic anhydrase 12, 4.1 nM on Carbonic anhydrase 9, 0.01 nM at Carbonic anhydrase 2 and > 10000 nM at Carbonic anhydrase 1. Also, the Ratio Ki in the experiment filed under Homo sapiens [1] and in the experiment filed under Homo sapiens [2] was > 100000 in each case.

As to `Cc1ncc(-c2ccc(S(N)(=O)=O)s2)o1`, the Ki was found to be 9.4 nM on Carbonic anhydrase 12, 10.5 nM at Carbonic anhydrase 9, 6.3 nM at Carbonic anhydrase 2 and 141 nM at Carbonic anhydrase 1. In the experiment listed under Homo sapiens [2], the Ratio Ki amounted to 1000.

For the molecule `NS(=O)(=O)c1ccc(-c2cnc(C3CC3)o2)cc1`, the inhibitory constant (Ki) came to 6.2 nM at Carbonic anhydrase 12, 3.2 nM at Carbonic anhydrase 9, 0.01 nM at Carbonic anhydrase 2 and 4.8 nM on Carbonic anhydrase 1. Further, the Ratio Ki in the experiment filed under Homo sapiens [3], in the experiment filed under Homo sapiens [4] and in the experiment listed under Homo sapiens [5] was 100 throughout.

For `COc1ccc(-c2cnc(C3CC3)o2)cc1S(N)(=O)=O`, the Ki was 7960 nM at Carbonic anhydrase 12, 438 nM on Carbonic anhydrase 9, 8860 nM on Carbonic anhydrase 2 and > 10000 nM at Carbonic anhydrase 1. Further, the Ratio Ki in the experiment listed under Homo sapiens [1] and in the experiment filed under Homo sapiens [2] was > 100000 in each case.

In the case of `Cc1ccc(-c2cnc(C3CC3)o2)cc1S(N)(=O)=O`, the Ki on Carbonic anhydrase 12 amounted to 381 nM; on Carbonic anhydrase 2 it was 63.9 nM; at Carbonic anhydrase 1 it was 289 nM. In addition, the Ratio Ki in the experiment filed under Homo sapiens [1] and in the experiment listed under Homo sapiens [2] was > 100000 in each case.

As to `Cc1ccc(-c2cnc(C3CCC3)o2)cc1S(N)(=O)=O`, the inhibition constant Ki at Carbonic anhydrase 12 was determined as 1390 nM; on Carbonic anhydrase 9, 285 nM; at Carbonic anhydrase 2 it was 283 nM; on Carbonic anhydrase 1, 231 nM. Also, the Ratio Ki in the experiment filed under Homo sapiens [1] and in the experiment listed under Homo sapiens [2] was > 100000 in each case.

On to `NS(=O)(=O)c1cc(-c2cnc(C(=O)N3CCCC3)o2)cs1`, for which the Ki on Carbonic anhydrase 12 was 64.4 nM; at Carbonic anhydrase 9, 15.2 nM; at Carbonic anhydrase 2, 0.02 nM; on Carbonic anhydrase 1, 79.9 nM. For the same molecule, the Ratio Ki in the experiment listed under Homo sapiens [2] worked out at 1000.

Take `Cc1ncc(-c2csc(S(N)(=O)=O)c2)o1`: the inhibitory constant (Ki) on Carbonic anhydrase 12 is 3.6 nM; on Carbonic anhydrase 9, 26.3 nM; at Carbonic anhydrase 2, 0.01 nM; on Carbonic anhydrase 1, 0.05 nM. Further, the Ratio Ki in the experiment listed under Homo sapiens [2] was determined as 1000.

Turning to `NS(=O)(=O)c1ccc(-c2cnc(C3CC3)o2)s1`, the inhibition constant Ki at Carbonic anhydrase 12 is 9.2 nM; on Carbonic anhydrase 9, 122 nM; at Carbonic anhydrase 2 it was 4.8 nM; on Carbonic anhydrase 1 it was 130 nM. Moreover, the Ratio Ki in the experiment listed under Homo sapiens [2] came to 1000.

Consider `NS(=O)(=O)c1ccc(-c2cnc(C3CCC3)o2)s1`, for which the inhibition constant Ki at Carbonic anhydrase 12 was 5.1 nM; on Carbonic anhydrase 2, 0.01 nM; at Carbonic anhydrase 1, 36.8 nM. Moreover, the Ratio Ki in the experiment filed under Homo sapiens [2] is 1000.

With `NS(=O)(=O)c1cc(-c2cnc(C3CCC3)o2)cs1`, the inhibitory constant (Ki) on Carbonic anhydrase 12 was 6.6 nM; on Carbonic anhydrase 9 it was 25.9 nM; at Carbonic anhydrase 2, 0.01 nM; at Carbonic anhydrase 1 it was 9 nM. Besides, the Ratio Ki in the experiment listed under Homo sapiens [2] turned out to be 1000.

(Values after ChEMBL document CHEMBL3608251, “Probing the 'bipolar' nature of the carbonic anhydrase active site: aromatic sulfonamides containing 1,3-oxazol-5-yl moiety as picomolar inhibitors of cytosolic CA I and CA II isoforms” (Eur J Med Chem, 2015).)
